From ChEMBL document CHEMBL2163314, “Potent aminocyclitol glucocerebrosidase inhibitors are subnanomolar pharmacological chaperones for treating gaucher disease” (J Med Chem, 2012)
Active and inactive are the calls of the source. The rule behind the calls is not given here.

Legend:
[1] = target: T1, Lysosomal acid glucosylceramidase (Homo sapiens, UniProt P04062); test: Competitive inhibition of recombinant Imiglucerase using 4-methylumbelliferyl-beta-D-glucopyranoside as substrate preincubated for 30 mins before substrate addition at pH 5.2 by Dixon plot assay
T1 sequence (P04062 whole entry): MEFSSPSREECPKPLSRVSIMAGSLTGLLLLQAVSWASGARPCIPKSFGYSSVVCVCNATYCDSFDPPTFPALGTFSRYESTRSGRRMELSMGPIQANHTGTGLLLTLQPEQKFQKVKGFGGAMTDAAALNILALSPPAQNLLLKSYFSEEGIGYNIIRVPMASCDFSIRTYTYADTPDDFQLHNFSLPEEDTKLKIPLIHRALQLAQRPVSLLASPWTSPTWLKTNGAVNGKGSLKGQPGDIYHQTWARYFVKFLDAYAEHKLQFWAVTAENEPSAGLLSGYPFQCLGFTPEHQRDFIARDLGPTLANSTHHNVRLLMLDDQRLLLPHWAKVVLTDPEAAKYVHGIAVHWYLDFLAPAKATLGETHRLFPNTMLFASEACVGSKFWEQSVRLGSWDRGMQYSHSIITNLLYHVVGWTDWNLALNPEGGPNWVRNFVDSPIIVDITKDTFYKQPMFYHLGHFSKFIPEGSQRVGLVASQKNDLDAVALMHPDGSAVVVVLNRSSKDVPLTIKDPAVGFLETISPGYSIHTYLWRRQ

[2] = target: T1, Lysosomal acid glucosylceramidase; test: Competitive inhibition of recombinant Imiglucerase using 4-methylumbelliferyl-beta-D-glucopyranoside as substrate preincubated for 30 mins before substrate addition at pH 5.2 by Lineweaver-Burk plot assay
[3] = target: T1, Lysosomal acid glucosylceramidase; test: Binding affinity to recombinant imiglucerase using 4-methylumbelliferyl-beta-D-glucopyranoside as substrate preincubated for 30 mins before substrate addition by Dixon plot assay
[4] = target: T1, Lysosomal acid glucosylceramidase; test: Binding affinity to recombinant imiglucerase using 4-methylumbelliferyl-beta-D-glucopyranoside as substrate preincubated for 30 mins before substrate addition by Lineweaver-Burk plot assay
[5] = target: T2, Non-lysosomal glucosylceramidase (Mus musculus) (UniProt Q69ZF3); test: Inhibition of GBA2 activity in mouse tissue homogenate at 50 uM
T2 sequence (whole entry): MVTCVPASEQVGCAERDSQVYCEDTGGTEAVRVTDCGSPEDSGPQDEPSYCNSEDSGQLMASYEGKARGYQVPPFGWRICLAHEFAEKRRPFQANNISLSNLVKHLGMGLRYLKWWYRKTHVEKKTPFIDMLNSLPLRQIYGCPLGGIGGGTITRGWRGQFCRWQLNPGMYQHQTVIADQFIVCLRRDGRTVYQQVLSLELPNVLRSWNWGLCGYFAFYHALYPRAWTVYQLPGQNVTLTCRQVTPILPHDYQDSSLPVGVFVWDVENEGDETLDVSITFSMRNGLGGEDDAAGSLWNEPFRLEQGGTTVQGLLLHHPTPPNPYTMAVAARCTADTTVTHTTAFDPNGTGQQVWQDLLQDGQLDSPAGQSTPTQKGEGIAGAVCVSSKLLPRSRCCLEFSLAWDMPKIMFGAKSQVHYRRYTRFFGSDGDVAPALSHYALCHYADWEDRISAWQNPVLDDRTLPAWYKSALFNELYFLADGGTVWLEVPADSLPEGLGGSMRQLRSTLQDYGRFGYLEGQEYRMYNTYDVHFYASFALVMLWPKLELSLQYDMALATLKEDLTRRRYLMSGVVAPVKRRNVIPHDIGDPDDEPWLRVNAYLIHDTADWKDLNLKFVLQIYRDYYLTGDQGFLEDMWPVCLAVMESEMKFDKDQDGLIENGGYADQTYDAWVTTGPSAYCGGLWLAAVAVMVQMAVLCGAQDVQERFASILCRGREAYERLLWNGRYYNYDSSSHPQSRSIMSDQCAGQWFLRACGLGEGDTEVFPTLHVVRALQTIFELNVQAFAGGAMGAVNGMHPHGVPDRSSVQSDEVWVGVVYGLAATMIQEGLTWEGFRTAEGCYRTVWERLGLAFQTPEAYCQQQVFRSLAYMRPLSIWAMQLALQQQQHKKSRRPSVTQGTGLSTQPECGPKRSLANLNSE
In short: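 Mouse tissue homogenates were used to separate nonlysosomal GBA2 from lysosomal GCase β-glucosidase activity. Compounds were screened at 50 and 5 μM with 3 mM substrate. Two independent experiments, each run in duplicate.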

[6] = target: T1, Lysosomal acid glucosylceramidase; test: Competitive inhibition of recombinant Imiglucerase using 4-methylumbelliferyl-beta-D-glucopyranoside as substrate preincubated for 30 mins before substrate addition at pH 7.0 Lineweaver-Burk plot assay
Oryza sativa = test: Inhibition of rice alpha-glucosidase at 100 uM
[7] = target: T3, Beta-galactosidase (Homo sapiens) (UniProt P16278); test: Inhibition of lysosomal beta-galactosidase in human fibroblast at 50 uM after 24 hrs
T3 sequence (whole entry): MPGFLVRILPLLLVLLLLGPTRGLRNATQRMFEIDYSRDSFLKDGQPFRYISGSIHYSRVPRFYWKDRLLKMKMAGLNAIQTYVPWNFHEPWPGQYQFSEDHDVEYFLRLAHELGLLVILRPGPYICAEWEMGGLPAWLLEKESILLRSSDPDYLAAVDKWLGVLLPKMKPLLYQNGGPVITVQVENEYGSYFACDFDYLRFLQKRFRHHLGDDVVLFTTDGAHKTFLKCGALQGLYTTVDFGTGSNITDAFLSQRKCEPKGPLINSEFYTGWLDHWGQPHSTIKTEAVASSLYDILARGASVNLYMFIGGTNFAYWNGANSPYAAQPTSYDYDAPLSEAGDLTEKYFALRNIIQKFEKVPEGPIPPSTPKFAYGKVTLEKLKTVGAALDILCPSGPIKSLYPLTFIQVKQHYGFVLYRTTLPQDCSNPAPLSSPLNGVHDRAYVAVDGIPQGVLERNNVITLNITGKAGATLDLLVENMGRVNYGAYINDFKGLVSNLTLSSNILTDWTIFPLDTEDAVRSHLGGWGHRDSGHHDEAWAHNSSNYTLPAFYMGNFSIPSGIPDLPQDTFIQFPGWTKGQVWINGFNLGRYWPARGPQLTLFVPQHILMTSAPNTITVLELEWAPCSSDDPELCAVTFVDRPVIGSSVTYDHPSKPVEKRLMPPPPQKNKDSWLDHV
In short: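 Wild-type human fibroblasts (DMEM, 10% FBS, passages 14–30) were plated overnight, then exposed to compound in fresh medium for 24 h at 37 °C, 5% CO2. Lysosomal enzyme activity was then assayed in intact monolayers after the medium was removed. Triplicate determinations.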

[8] = target: Alpha-galactosidase (Coffea arabica) (UniProt Q42656); test: Inhibition of green coffee beans alpha-galactosidase at 100 uM
Sequence of Alpha-galactosidase (Coffea arabica) (Q42656 16-378 limits assumed): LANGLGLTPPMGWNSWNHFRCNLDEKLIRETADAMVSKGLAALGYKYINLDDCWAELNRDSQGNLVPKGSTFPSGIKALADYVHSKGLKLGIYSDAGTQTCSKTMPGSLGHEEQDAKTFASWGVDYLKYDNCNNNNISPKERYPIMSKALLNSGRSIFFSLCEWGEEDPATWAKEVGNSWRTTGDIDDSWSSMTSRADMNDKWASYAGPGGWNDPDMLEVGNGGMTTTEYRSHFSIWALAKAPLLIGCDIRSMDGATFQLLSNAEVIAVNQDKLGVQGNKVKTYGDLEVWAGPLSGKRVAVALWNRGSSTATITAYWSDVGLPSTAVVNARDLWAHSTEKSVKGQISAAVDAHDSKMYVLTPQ

Prunus dulcis = test: Inhibition of almond beta-glucosidase at 100 uM
[9] = Stabilization of recombinant imiglucerase at 1 uM at 48 degC after 60 mins by fluorimetry relative to incubation at 37 degC
In short: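 Imiglucerase (2 mg/mL aliquots) heated at 48 °C with compound, three concentrations. At set times, residual activity measured with 4 mM 4-MU-β-glucoside (McIlvaine pH 5.2, Triton X-100, taurocholate) after acetate-phosphate pH 5.0, 10 min at 37 °C. Read at 355/460 nm. Ratio is relative enzymatic activity, inhibitor vs control, taken at 60 min. Activity relative to unheated (37 °C) enzyme; triplicate.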

| Compound | IC50 [1] | IC50 [2] | Ki [3] | Ki [4] | inhibition [5] | IC50 [6] | inhibition (Oryza sativa) | inhibition [7] | inhibition [8] | inhibition (Prunus dulcis) | Ratio [9] |
| --- | --- | --- | --- | --- | --- | --- | --- | --- | --- | --- | --- |
| CCCCCCCCCN[C@@H]1[C@H](O)[C@@H](O)[C@H](O)[C@@H](O)[C@@H]1O | 52600 nM | 52600 nM | 17900 nM | 17900 nM | 92% | 24900 nM | inactive | inactive | inactive | inactive |  |
| CCCCCCCCCN[C@H]1[C@H](O)[C@@H](O)[C@H](O)[C@@H](O)[C@@H]1OCCCCCCCCC.Cl | 670 nM | 670 nM | 280 nM | 280 nM | Active | 170 nM | inactive |  | inactive | inactive | 5.2 |
| CCCCCCCCCN[C@H]1[C@H](O)[C@@H](O)[C@H](O)[C@@H](O)[C@@H]1O | 3900 nM | 3900 nM | 1900 nM | 1900 nM | Active | 780 nM | inactive | inactive | inactive | inactive |  |
| CCCCCCCCCN[C@H]1[C@H](O)[C@@H](O)[C@H](O)[C@@H](O)[C@H]1OCCCCCCCCC.Cl | 4 nM | 4 nM | 1 nM | 1 nM | Active | 5 nM | inactive |  | inactive | inactive | 29 |
| CCCCCCCCCN[C@@H]1[C@H](O)[C@H](O)[C@@H](O)[C@H](O)[C@H]1O.Cl | 80 nM | 80 nM | 32 nM | 32 nM | Active | 25 nM | inactive | inactive | inactive | inactive | 5 |
| CCCCCCCCCN[C@H]1[C@H](O)[C@@H](O)[C@H](O)[C@@H](O)[C@@H]1OC.Cl | 4400 nM | 4400 nM | 1580 nM | 1580 nM | Active | 670 nM | inactive | inactive | inactive | inactive |  |
| CCCCCCCCCN(CCCCCCCCC)[C@@H]1[C@H](O)[C@H](O)[C@@H](O)[C@H](O)[C@H]1O.Cl | 1720 nM | 1720 nM | 820 nM | 820 nM | Active | 530 nM | inactive |  | inactive | inactive | 1.2 |
| CCCCCCCCCN[C@H]1[C@H](O)[C@@H](O)[C@H](O)[C@@H](O)[C@H]1OC.Cl | 130 nM | 130 nM | 53 nM | 53 nM | Active | 19 nM | inactive | inactive | inactive | inactive | 2 |
| CCCCCCCCCO[C@H]1[C@@H](N)[C@H](O)[C@@H](O)[C@H](O)[C@H]1O.Cl | 450 nM | 450 nM | 130 nM | 130 nM | Active | 120 nM | inactive | inactive | inactive | inactive | 2.2 |
